Reference: article PMC4832308 (Cancer, 2015)
Converted amounts (≈) assume the structure as drawn. “And” between values parts separate entries of the source, which are not always exact repeats. Equal entries are not always repeated. Where two headings read alike, the source gives them in different places.

What was measured:
[1] = test system: pAKT; experiment: blood biomarker analysis by flow cytometry and PK/PD modeling; format: in vivo, human; conditions: for EC50: Homo sapiens, read-out: EC50 for pAKT inhibition
[2] = test system: pAKT; experiment: immuno‐histochemical staining of tumor biopsies; format: in vivo, human; conditions: pre‐ vs on‐treatment (days 15‐22), HCC and salivary gland tumor, 30‐mg/d cohort
Procedure, shortened: (§1)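 Optional pretreatment and on-treatment (days 15–22) tumor biopsies from 2 patients in the 30-mg/d cohort (HCC and salivary gland tumor). Paraffin-embedded sections were immunostained per antibody (pS6RP, p4EBP1, pAKT, Ki-67) or TUNEL-labelled, then scored by quantitative image analysis.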

[3] = test system: solid tumor lines, including breast, glioma, hepatocellular carcinoma (HCC), and non–small cell lung cancer; conditions: cited from earlier work
[4] = test system: non‐Hodgkin lymphoma cell lines; conditions: cited from earlier work
[5] = test system: pS6RP; experiment: blood biomarker analysis by flow cytometry and PK/PD modeling; format: in vivo, human; conditions: for EC50: Homo sapiens, read-out: EC50 for pS6RP inhibition
Procedure, shortened: (§2)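 Sodium-heparin patient whole blood, taken predose and 1.5–5 h postdose: 1 h at 37°C, 15-min anti-IgD plus LPS stimulation, lyse/fix, methanol overnight at −80°C, then CD3/CD14/CD20 and phospho-staining and flow cytometry. Bead-calibrated MFI reported as ERF. Baseline-relative change vs plasma drug (chiral LC-MS) was fitted by a direct inhibitory NONMEM model for EC50: p4EBP1 in T cells, pS6RP in B cells and monocytes.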

[6] = test system: TUNEL‐positive cells; experiment: TUNEL staining of tumor biopsies; format: in vivo, human; conditions: HCC and salivary gland tumor samples after treatment
Procedure, shortened: as §1

[7] = test system: patients with advanced solid tumors or multiple myeloma; experiment: phase 1 dose escalation: preliminary efficacy; format: in vivo, human
Procedure, shortened: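 Single dose on day −1, then oral daily dosing after a ≥6-h fast in 28-day cycles until progression. Tumors were imaged by CT or MRI. Response was scored by RECIST 1.1, international uniform criteria for myeloma, or revised high-grade glioma criteria. Evaluable patients were eligible, completed ≥1 cycle, and had baseline plus ≥1 postbaseline assessment. Disease control rate was given with a 90% confidence interval.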

[8] = test system: PC3 prostate cancer; conditions: cited from earlier work
[9] = test system: p4EBP1; experiment: blood biomarker analysis by flow cytometry and PK/PD modeling; format: in vivo, human
Procedure, shortened: as §2

[10] = 30‐, 45‐, and 60‐mg dose levels, 3 hours on treatment

In the case of `CO[C@H]1CC[C@H](N2C(=O)CNc3ncc(-c4ccc(C(C)(C)O)nc4)nc32)CC1` [CC‐223], the “pAKT inhibition in blood cells” value [1, 10] is reported as > 48%, the EC50 ([1]; B-cell) is reported as 0.0504 µg/mL (≈ 0.127 µM) and the EC50 ([1]; Monocyte) is reported as 0.085 µg/mL (≈ 0.214 µM). The “pAKT staining in tumor biopsies” value [2] was “Significant inhibition”, the “activity against solid tumor lines” value [3] was “active” and the “activity against non‐Hodgkin lymphoma cell lines” value [4] was “active”. The “pS6RP inhibition in blood cells” value [5, 10] was > 70%, the EC50 ([5]; B-cell) was 0.0203 µg/mL (≈ 0.0511 µM) and the EC50 ([5]; Monocyte) was 0.174 µg/mL (≈ 0.438 µM). For the same molecule, the “TUNEL‐positive cells in tumor biopsies” value [6] was “increase”, the complete response ([7]; 20 patients evaluable for efficacy) was “No patient had a complete response” and the “patients with stable disease” value ([7]; across ≥15 mg/d cohorts) was 8 patients. The “patients with progressive disease” value ([7]; best response) was 12 patients, the “duration of partial response / disease control” value ([7]; breast cancer patient with PR, 30‐mg/d cohort) was 220 days and the disease control duration ([7]; breast cancer patient with SD) was 168 days. The partial response rate ([7]; breast cancer patient, 30‐mg/d cohort) was 3.6%, the “patients with reduction in target lesions” value ([7]; in addition to the PR) was 5 patients and the “patients with SD >100 days” value ([7]; in vivo) was 5 patients. For the same molecule, the “patients with disease control durations of >100 days” value ([7]; in vivo) was “Six”, the “best overall response rate per investigator” value ([7]; safety population) was 3.6% and the disease control rate ([7]; safety population) was 32% and 32.1%. For the same molecule, the stable disease rate ([7]; safety population) was 29%, the “single‐agent activity in xenograft model” value [8] was “single‐agent activity” and the “p4EBP1 inhibition in blood cells” value [9, 10] was > 40%. It also gave an EC50 ([9]; Homo sapiens, T-cell, read-out: EC50 for p4EBP1 inhibition) of 0.113 µg/mL (≈ 0.284 µM).
